In ChEMBL document CHEMBL5038583, “Highly Potent and Selective Butyrylcholinesterase Inhibitors for Cognitive Improvement and Neuroprotection” (J Med Chem, 2021):
The source made the active and inactive calls. The rule behind the calls is not given here.

Experiments:
[1] = Cmax in ICR mouse brain at 10 mg/kg, po measured upto 240 mins; format: ADME, organism-based; design: route oral, dose 10 mg/kg, time <=240
Summary of the method: (§1)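 ICR mice given 10 mg/kg orally in 5% DMSO/40% PEG400/55% saline (1 mg/mL). Blood (retro-orbital) and brain collected at 30, 60, 120 and 240 min. Brain homogenized in 2 volumes PBS, extracted with ethyl acetate, dried and reconstituted in mobile phase. Plasma processed as in the rat study; LC/MS/MS. Brain/plasma ratios from exposures, AUC(B) vs AUC(P).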

[2] = Ratio of drug concentration in brain to plasma of ICR mouse at 10 mg/kg, po measured after 2 hrs; format: ADME, organism-based; summary of the method: as §1
[3] = tested on: Plasma; test: Increase in ghrelin levels in ICR mouse plasma assessed as inhibition of BChE; format: functional, cell-free
[4] = tested on: Mus musculus; test: Anti-alzheimer activity in amyloid beta(1 to 42)-induced ICR mouse model of cognitive impairment assessed as enhanced alternation performance by measuring total number of arm entries at 15 mg/kg, ig administered at days 2 to 14 and measured on day 15 by Y-maze test; format: functional
Summary of the method: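 Oligomerized Aβ1-42 (10 μg per mouse, icv) given on day 1; saline icv for sham. Dosing 15 mg/kg ig on days 2−14 (donepezil as positive control), n = 8. Spontaneous alternation read on day 15 in a three-arm grey PVC Y maze, arms at 120°. Mean SD.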

Nc1nonc1-c1nc2ccccc2n1CC(=O)Nc1cnc2ccccc2c1
Cmax [1]: 12.1 ng/mL | Kp at 2 h [2]: 2.43 | Activity [3]: Active | Activity [4]: Active
